Screening results as filed in PubChem BioAssay.
A selection: hits, their analogues and other compounds. The true share with any hit is near 1.8%.
PAD4 inh – human PAD4 inhibitors, primary screen, biochemical, fluorescence polarization, 1536-well format | recombinant PAD4, RCA probe fluorescence polarization | inhibition, % at 6.36 µM | Protein-arginine deiminase type-4 (Homo sapiens), Q9UM07 | 0.41% of 330,000 active;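 active = percent inhibition above a cutoff equal to the mean of all tested compounds plus 3 SD, cut at about 15% in these data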;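 note: 0% = PAD4 with RCA probe and DMSO and 100% = probe without PAD4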
GSTO1 inh – inhibitors of recombinant GSTO1, primary screen, counter-screen for RBBP9 inhibitor project, biochemical, fluorescence polarization; AID 1974, 2009; Glutathione S-transferase omega-1 (Homo sapiens), P78417; inhibition, % at 5.96 µM; 1.1% of 300,000 active; activity-based probe fluorescence polarization;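 active = inhibition above the campaign mean inhibition plus 3 SD, cut at about 35% in these data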;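 note: 0% = GSTO1-1 with DMSO and 100% = wells lacking GSTO1-1 enzyme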
Target sequence (P78417 whole entry, looked up): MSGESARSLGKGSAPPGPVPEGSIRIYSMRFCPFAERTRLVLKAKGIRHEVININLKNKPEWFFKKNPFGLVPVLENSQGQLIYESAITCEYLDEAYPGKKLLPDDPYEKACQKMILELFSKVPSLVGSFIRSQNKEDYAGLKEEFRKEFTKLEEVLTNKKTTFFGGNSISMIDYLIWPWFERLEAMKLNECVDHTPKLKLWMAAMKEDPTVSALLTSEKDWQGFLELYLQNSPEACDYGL
TDP2 inh – human TDP2 enzyme inhibitors, primary screen, biochemical, epi absorbance, recombinant enzyme | Tyrosyl-DNA phosphodiesterase 2 (Homo sapiens), O95551 | T5PNP hydrolysis, p-nitrophenol absorbance 415 nm | inhibition, % at 12.8 µM | 0.34% of 370,000 active | AID 720702, 2013;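 active = inhibition above the mean of all tested compounds plus 3 SD, set per campaign, cut at about 25% in these data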;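 note: 0% = DMSO with enzyme and 100% = buffer with substrate but no TDP2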
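System: recombinant human TDP2 / Amount: 120 nM TDP2 per well / Also added: 5 mM T5PNP chromogenic substrate / Doses: 12.8 µM single point, 1% DMSO / Incubation: 2 h at 37 °C / Detection: p-Nitrophenol epi absorbance / Evaluation: % inhibition relative to enzyme-containing and enzyme-free wells / Repeats: singlicate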
Apaf1 inhib – inhibitors of human Apaf-1 apoptosome, primary screen, biochemical, DEVD-Rh110 fluorescence, uHTS; reconstituted apoptosome caspase-3 activity; inhibition, % at 20 µM; 0.71% of 330,000 active; active = inhibition of at least 40% at 20 µM;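 note: plate controls were DMSO wells for no effect and DEVD-CHO caspase inhibitor wells for full effect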
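Material: biochemical Apaf-1 apoptosome reconstitution. Medium: Hepes buffer, pH 7.5. Also added: cytochrome c activation, bis-DEVD rhodamine 110 substrate. Timing: 30 min compound preincubation, 50 min activation, room temperature. Measured by: rhodamine 110 fluorescence at Ex 480/Em 540 nm.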
Fh CTSL1 inh – Fasciola hepatica cathepsin L1 inhibitors, primary screen, counter-screen for PFM18AAP inhibitor project, biochemical, QFRET, fluorogenic peptide substrate. recombinant F. hepatica cathepsin L1, Z-Leu-Arg-MCA fluorescence. inhibition, % at 5.96 µM. 0.49% of 300,000 active. AID 1906, 2009;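 active = inhibition above the mean of all tested compounds plus 3 SD, set per screening campaign, cut at about 17% in these data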;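 note: 0% = plate median of test compound wells and 100% = 1 µM Z-Phe-Ala-diazomethylketone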
TDP2 inh conf – human TDP2 enzyme inhibitors, retest, confirmation, biochemical, epi absorbance, recombinant enzyme; shares compounds with TDP2 inh; absorbance read-out; inhibition, % at 12.8 µM; 22% of 1,100 active; AID 743263, 2014; in the data active = inhibition above about 25%;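 note: 0% = vehicle with enzyme and 100% = no enzyme buffer only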
Numbers without * were called inactive; x = not tested or not shown.

SMILES	PAD4 inh	GSTO1 inh	TDP2 inh	Apaf1 inhib	Fh CTSL1 inh	TDP2 inh conf
CCNc1nc(NCC)n2c(SCC(=O)Nc3cc(Cl)ccc3OC)nnc2n1	2.1	18.3	24.9*	3.2	-2.3	-7.0
CC(=O)Nc1cccc(NC(=S)Nc2cccc(Cl)c2C)c1	-1.6	-2.0	4.8	-7.6	-1.2	x
CC(=O)c1ccc(NC(=O)CNC2CCCCC2)cc1	10.2	-1.4	26.3*	12.4	1.5	2.1
COc1ccc(-n2c(N)c(C(=O)NCc3ccco3)c3nc4ccccc4nc32)cc1	-6.0	13.0	26.9*	16.4	3.3	2.6
COC(=O)C1CCCN(C(=O)C2CCN(S(=O)(=O)c3cccs3)CC2)C1 (stereo not given)	x	x	-3.5	x	x	x
COc1ccc(S[C@]2(C(=O)N3CCOCC3)CC(=O)N(C(=O)/C=C/c3ccccc3)[C@@H]2c2ccc(OC)cc2)cc1	x	x	-8.3	x	x	x
CCCCOc1ccc(C(=O)n2ccc3ccc(-c4ccc5ccn(Cc6ccccc6)c5c4)cc32)cc1	x	x	6.7	x	x	x
CC1CC(C)(C)N(C(=O)CN2C(=O)c3ccccc3C2=O)c2ccccc21 (stereo not given)	1.8	0.8	8.5	9.5	1.2	x
Cc1nc(COC(=O)c2cc(O)c3ccccc3c2O)cs1	x	x	25.5*	x	x	6.0
CN(C)c1ccc(Cl)cc1N	3.2	10.7	1.4	8.6	-2.5	x
Cc1ccccc1SCC(=O)Nc1ccc(N2CCOCC2)cc1	-2.1	-2.2	-1.7	0.5	1.9	x
Cc1cc(N(CN2CCCC2=O)C(=O)c2ccc(F)cc2)no1	0.4	4.3	1.8	-0.1	-19.9	x
CCOC(=O)c1c2c3c(cccc3n(C)c1=O)C(=O)c1ccccc1-2	9.3	14.6	-11.8	24.9	0.0	x
Cn1c(SCC(=O)Nc2ccc3[nH]c(=O)[nH]c3c2)nnc1-c1ccc(F)cc1	-2.8	-5.1	28.6*	0.2	-1.8	1.1
Oc1ccc(-c2cn3c(n2)SCC3)cc1	-0.6	8.8	8.2	-2.1	-2.0	x
COc1ccc(CC(=O)N/N=C(/C)CC(=O)N(C)c2ccccc2)cc1	1.6	-4.5	24.7*	3.4	3.0	4.7
CC1=CC(C)(C)N(C(=O)CN2C(=O)c3ccccc3C2=O)c2ccccc21	-5.5	-2.8	-6.1	-8.3	-3.4	x
CCOC(=O)[C@]12CCCC=C1N(Cc1ccc(OC)cc1)C(=O)[C@@H]2CC(=O)NCCCCc1ccccc1	x	x	-2.9	x	x	x
O=C(NCc1ccccc1)[C@@H]1CCCN1C(=O)[C@H]1CCCN1C(=O)C1CCCCC1	x	x	1.9	x	x	x
O=C(O)Cc1ccc(N2N=C(c3ccccc3)CC2=O)cc1	x	x	70.7*	x	x	4.7
CCC(=O)NC(c1cccs1)c1cc([N+](=O)[O-])c2cccnc2c1OC (stereo not given)	x	x	69.8*	x	x	18.5
COc1cc(N)c2ncccc2c1SC	x	x	44.7*	x	x	3.0
Cc1ccc2nc(/C(C#N)=C/c3ccccc3C(=O)O)[nH]c2c1	-7.8	-2.8	8.3	-10.2	-2.1	x
CC(C)(C)c1ccc(C(=O)NCCOc2ccccc2F)cc1	-3.0	4.5	-13.9	19.6	-2.2	x
O=C(NCc1ccco1)/C(=C\c1cccs1)NC(=O)c1cccs1	0.1	3.0	-3.0	-5.6	0.4	x
SMILES	PAD4 inh	GSTO1 inh	TDP2 inh	Apaf1 inhib	Fh CTSL1 inh	TDP2 inh conf
CC1CCCCC1N(C(=O)c1cc(C2CC2)on1)C1CCCCC1 (stereo not given)	x	x	0.1	x	x	x
O=[N+]([O-])c1ccc(CN2CCN(c3ccccc3Cl)CC2)o1	-4.6	1.6	27.2*	5.7	2.1	17.9
CCN1CCN(CC(=O)Nc2ccc(C(C)=O)cc2)CC1	0.6	-8.0	37.7*	3.2	1.1	-2.9
O=C(CNCCN1CCOCC1)Nc1ccccc1Sc1ccccc1	-1.9	9.7	27.8*	0.1	1.3	13.8
Cc1[nH][nH]c(=O)c1C(c1cc(Br)ccc1O)c1c(C)[nH][nH]c1=O	-4.4	25.9	29.9*	13.8	-0.8	16.4
COC(=O)c1cccc(C(=O)N2CCCC(C(=O)c3cccc(OC(C)C)c3)C2)c1 (stereo not given)	-4.7	3.8	27.7*	13.3	-0.3	7.0
CCOC(=O)c1c(C)oc2c1cc(NS(=O)(=O)c1ccc(C(=O)O)cc1)c1ccccc12	-15.4	23.6	33.8*	23.3	3.3	16.1
O=C(N1CCC(Cc2ccccc2)CC1)n1ncc(C(O)(c2ccccc2)c2ccccc2)n1	x	x	-5.5	x	x	x
